The source made the active and inactive calls. The rule behind the calls is not given here.

In series [1] the test system is Trypanosoma brucei brucei. In words: Antitrypanosomal activity against bloodstream forms of Trypanosoma brucei brucei strain 427 assessed as growth inhibition measured after 48 hrs by Alamar blue assay. Format: functional, organism-based. The following applies: Trypanosoma brucei, 427, 48 h. In short, it runs like this:
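Bloodstream T. b. brucei 427 at 5 x 10^3 cells/well in supplemented HMI-9 with 10% FBS. Compounds in DMSO over 0.01–50 μM, triplicates. After 48 h exposure, Alamar blue was added for 4 h at 37°C. Fluorescence read at ex/em 530/590 nm; suramin was the positive control. EC50 = half-maximal trypanosomal viability.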
(In general: The colour change of resazurin is a common sign of viable cells or microbes.)

The next series has as its system HepG2. In words: (§1) Cytotoxicity against human HepG2 cells assessed as cell growth measured after 72 hrs mby MTT assay. The settings on record: hepg2, 72 h. Format: toxicity, cell-based. In short, it runs like this: (§2)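 HepG2 in DMEM:F12 with 10% FBS were seeded at 5 x 10^5 cells/mL and allowed 18-24 h. Compounds in DMSO over 0.01–300 μM for 72 h. MTT was then added for 30 min, formazan dissolved in DMSO and absorbance read at 550 nm. Triplicates; SDS (10%) and podophyllotoxin were the controls. CC50 = half-maximal cellular viability.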
On the technique in general: Tetrazolium assays rely on reduction of a dye to a coloured formazan, in cell work by metabolically active cells.

Series [2] is described as follows: Selectivity index, ratio of CC50 for cytotoxicity against human HepG2 cells to EC50 for Antitrypanosomal activity against bloodstream forms of Trypanosoma brucei brucei strain 427. Format: toxicity, cell-based. The settings on record: read-out: Selectivity Index.
For series [3], the system named is Trypanosoma brucei rhodesiense. Put plainly: Inhibition of Trypanosoma brucei rhodesiense MVAT4 strain Cathepsin-L expressed in Pichia pastoris at 10 uM relative to control. Put shortly: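 Trypanosomal cathepsin L, expressed in Pichia pastoris and purified, was tested at 10 μM after 1 hour. The read-out was percentage inhibition, with E-64 as positive control.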

Series [4] can be described thus: Selectivity index, ratio of CC50 for cytotoxicity against human HepG2 cells to EC50 for Antitrypanosomal activity against bloodstream forms of Trypanosoma brucei gambiense 130R. Format: toxicity, cell-based.
In series [5] the test system is Trypanosoma brucei rhodesiense. Put plainly: Antitrypanosomal activity against bloodstream forms of Trypanosoma brucei rhodesiense STIB 900 assessed as growth inhibition incubated for 70 hrs followed by treated with resazurin 2 to 4 hrs by resazurin based fluorescence assay. Format: functional, organism-based. In short, it runs like this: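 Bloodstream STIB 900 at 2x10^4 parasites/well in HMI-9 with 15% heat-inactivated horse serum. Eleven 3-fold dilutions spanned 100 to 0.002 μM. Plates ran 70 h at 37 °C in 5% CO2, then resazurin for 2–4 h. Fluorescence read at ex/em 536/588 nm; melarsoprol was the control.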

The nature of series [6]: Selectivity index, ratio of CC50 for cytotoxicity against human HepG2 cells to EC50 for Antitrypanosomal activity against bloodstream forms of Trypanosoma brucei rhodesiense STIB 900. Format: toxicity, cell-based.
Series [7] has as its system Trypanosoma brucei gambiense. In words: Antitrypanosomal activity against bloodstream forms of Trypanosoma brucei gambiense 130R assessed as growth inhibition incubated for 68 hrs followed by treated with resazurin 4 to 6 hrs by resazurin based fluorescence assay. Format: functional, organism-based. Put shortly: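 Bloodstream 130R at 4x10^4 parasites/well in HMI-9 with 15% heat-inactivated fetal calf and 5% human serum. Eleven 3-fold dilutions spanned 100 to 0.002 μM. Plates ran 68 h at 37 °C in 5% CO2, then resazurin for 4–6 h. Fluorescence read at ex/em 536/588 nm; melarsoprol was the control.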

The nature of series [8]: Metabolic stability in mouse liver S9 fraction assessed as half life at 0.1 uM measured for every 15 mins by HPLC-MS/MS analysis. Format: ADME, subcellular. The settings on record: s9, 0.25 h.
Series [9] is described as follows: Metabolic stability in mouse liver microsomes assessed as half life at 0.1 uM measured for every 15 mins by HPLC-MS/MS analysis. Format: ADME, Microsome. The following applies: 0.25 h.
The nature of series [10]: as §1. Format: toxicity, cell-based. The settings on record: HepG2 cells. In short, it runs like this: as §2

Consider `CS(=O)(=O)CCCNC(=O)c1ccc([N+](=O)[O-])s1`, for which the EC50 in [1] came to 1290 nM. The CC50 with HepG2 amounted to 98600 nM. Moreover, the selectivity ratio in series [2] was 76.4. The inhibition in [3] was found to be 11.1%.

With `Cc1ncc([N+](=O)[O-])n1CC(=O)N[C@H](/C=C/S(=O)(=O)c1ccccc1)CCc1ccccc1`, in series [1], the EC50 is greater than 50000 nM. Moreover, the CC50 in the series on HepG2 is greater than 300000 nM. The molecule also came in with an inhibition in [3] of 44.1%.

For the molecule `CNC(=O)CCCNC(=O)c1ccc([N+](=O)[O-])s1`, the EC50 in series [1] is 4120 nM; in [5] it was 1960 nM; in [7] it was 1880 nM. In addition, in the series with HepG2, the CC50 amounted to 69500 nM. The selectivity ratio in series [4] came out at 37; in [2], 16.9; in series [6], 35.5. For the same molecule, in series [3], the inhibition entry is “inactive”.

`O=C(N[C@H](/C=C/S(=O)(=O)c1ccccc1)CCc1ccccc1)c1cc(Cl)c([N+](=O)[O-])[nH]1`: in series [1], the EC50 amounted to 31200 nM. In addition, the CC50 with HepG2 was greater than 160000 nM. This molecule had an inhibition in [3] of 26.7%.

As to `CNC(=O)/C=C/CNC(=O)c1ccc([N+](=O)[O-])o1`, the half-maximal effective concentration (EC50) in series [1] stood at 1690 nM; in series [5] it was 220 nM; in series [7], 470 nM. The CC50 in the series on HepG2 is greater than 75000 nM. For the same molecule, the inhibition in series [3] was found to be 17%.

`O=C(NC/C=C/S(=O)(=O)c1ccccc1)c1ccco1`: the 50% effective concentration (EC50) in [1] came out at 1950 nM. Also, the CC50 in the series on HepG2 was 66300 nM. The selectivity ratio in [2] worked out at 34. In series [3], this molecule gave an inhibition of 30.6%.

As to `CS(=O)(=O)/C=C/CNC(=O)c1cccs1`, in series [1], the EC50 was greater than 30000 nM. Besides, in the series on HepG2, the CC50 is greater than 300000 nM. The molecule further had an inhibition in series [3] of 23.6%.

For `CS(=O)(=O)/C=C/CNC(=O)c1ccc([N+](=O)[O-])s1`, the t1/2 in series [8] and in series [9] was greater than 1 h throughout. In addition, the EC50 worked out at 640 nM in series [1], 120 nM in [5] and 250 nM in [7]. In addition, the CC50 in the series with HepG2 came out at 98600 nM. For the same molecule, the selectivity ratio in series [4] is 395; in series [2] it was 154; in series [6], 822. Further, the inhibition in [3] is 23.2%.

As for `CS(=O)(=O)/C=C/CNC(=O)c1ccc([N+](=O)[O-])o1`, the EC50 turned out to be 440 nM in series [1], 50 nM in series [5] and 60 nM in series [7]. Moreover, in the series on HepG2, the CC50 was 21800 nM. In addition, the t1/2 in series [9] is greater than 1 h. The selectivity ratio in [2] came out at 49.5. This molecule came in with an inhibition in series [3] of 21.2%.

Regarding `O=C(NC/C=C/S(=O)(=O)c1ccccc1)c1ccc([N+](=O)[O-])s1`, the EC50 in series [1] amounted to 6350 nM; in series [5], 610 nM; in series [7], 320 nM. Further, the CC50 in the series with HepG2 amounted to 20400 nM.

Take `O=C(NC/C=C/S(=O)(=O)c1ccccc1)c1ccc([N+](=O)[O-])o1`: the values for the t1/2 in series [8] and in series [9] were 0.2165 h and greater than 1 h, respectively. Besides, the results for the EC50 in [1], in [5] and in series [7] were 980 nM, 1770 nM and 200 nM, respectively. Further, the CC50 in the series with HepG2 worked out at 59400 nM. Moreover, the selectivity ratio in series [2] was determined as 60.6; in [6] it was 33.5. Further, in [3], the inhibition came out at 17.7%.

On to `CNC(=O)CCCNC(=O)c1cccs1`, for which the EC50 in series [1] is greater than 30000 nM. The half-maximal cytotoxic concentration (CC50) in the series with HepG2 is greater than 300000 nM. Besides, the inhibition result in [3] is “inactive”.

Consider `CS(=O)(=O)CCCNC(=O)c1cccs1`, for which the EC50 in [1] is greater than 30000 nM. The CC50 in the series on HepG2 is greater than 150000 nM. In series [3], the inhibition result is “inactive”.

In the case of `CNC(=O)/C=C/[C@H](CCc1ccccc1)NC(=O)c1ccc([N+](=O)[O-])s1`, the t1/2 in series [8] was 0.3248 h; in [9] it was greater than 1 h. Also, the 50% effective concentration (EC50) in series [1] is 180 nM; in [5], 40 nM; in series [7], 30 nM. Further, the CC50 in the series on HepG2 is 60000 nM. The selectivity ratio is 2000 in series [4], 333 in [2] and 1500 in [6]. In addition, the inhibition in series [3] was determined as 58.4%.

For the molecule `Nc1nc(N)nc(Nc2ccc([As]3SCC(CO)S3)cc2)n1` (configuration not stated) [MELARSOPROL], the concentration for a half-maximal effect (EC50) in series [5] and in series [7] was 10 nM throughout.

On to `O=C(N[C@H](/C=C/S(=O)(=O)c1ccccc1)CCc1ccccc1)c1ccc([N+](=O)[O-])o1`, for which the results for the EC50 in series [1], in [5] and in series [7] were 110 nM, 2730 nM and 70 nM, respectively. Also, the cytotoxic concentration (CC50) at 72 h in series [10] is 5170 nM. Moreover, the inhibition in series [3] stood at 78.1%.

For the molecule `O=C(NCCCS(=O)(=O)c1ccccc1)c1ccc([N+](=O)[O-])o1`, in series [1], the EC50 is 990 nM. For the same molecule, in the series on HepG2, the CC50 amounted to 44600 nM. The selectivity ratio in series [2] was 45. The inhibition in [3] was found to be 15%.

As to `CNC(=O)/C=C/[C@H](CCc1ccccc1)NC(=O)c1ccc([N+](=O)[O-])o1`, the values for the t1/2 in [8] and in [9] were 0.3415 h and greater than 1 h, respectively. In addition, the results for the EC50 in series [1], in series [5] and in [7] were 300 nM, 140 nM and 60 nM, respectively. The CC50 in the series on HepG2 stood at 41700 nM. For the same molecule, the selectivity ratio in series [4] amounted to 694; in series [2] it was 139; in series [6], 298. Moreover, in [3], the inhibition came to 54.8%.

Broadly, the EC50 is the concentration at which the effect is half-maximal. The term CC50 denotes the concentration giving 50% cytotoxicity. The inhibition is the share of the control response that was lost under treatment.

These data come from ChEMBL document CHEMBL5532650, “Discovery of an orally active nitrothiophene-based antitrypanosomal agent” (Eur J Med Chem, 2024).
